Test results: ChEMBL document CHEMBL1122743, “Structure-activity relationship study of the inhibition of adrenal cortical 11 beta-hydroxylase by new metyrapone analogues” (J Med Chem, 1984)
pIC50: −log10 of the molar value.

Molecular target: T1, Cytochrome P450 11B1, mitochondrial (Bos taurus, UniProt P15150)
T1 sequence (P15150 whole entry): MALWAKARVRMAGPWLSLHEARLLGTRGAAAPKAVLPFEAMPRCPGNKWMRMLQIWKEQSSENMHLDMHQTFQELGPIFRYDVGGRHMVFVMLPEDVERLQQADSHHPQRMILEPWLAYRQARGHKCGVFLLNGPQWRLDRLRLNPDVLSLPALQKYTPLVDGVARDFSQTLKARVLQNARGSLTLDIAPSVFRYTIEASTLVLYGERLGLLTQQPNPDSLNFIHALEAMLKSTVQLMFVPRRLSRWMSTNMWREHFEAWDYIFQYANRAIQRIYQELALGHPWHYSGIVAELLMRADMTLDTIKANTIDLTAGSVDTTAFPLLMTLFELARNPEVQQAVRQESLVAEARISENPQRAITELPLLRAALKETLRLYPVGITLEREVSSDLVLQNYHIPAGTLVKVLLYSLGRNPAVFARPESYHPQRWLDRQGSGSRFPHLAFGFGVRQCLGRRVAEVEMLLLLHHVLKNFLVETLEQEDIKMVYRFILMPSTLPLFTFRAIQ
Assay: Evaluated for inhibition of bovine adrenal cortical mitochondrial 11 beta-hydroxylase
Type: functional
How it was run: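 Crude lyophilized, defatted adrenal cortical mitochondria (300 µg) plus 15.0 µM purified adrenodoxin, in 0.50 mL of 50 mM potassium phosphate pH 7.40. Additions: 200 µM DOC with [3H]DOC tracer, 16 mM MgCl2, 4.6% propylene glycol, inhibitor (final 1% ethanol). Preincubated 5 min at 37 °C, then started with 1.5 mM NADPH. Products extracted into CH2Cl2, separated by TLC, counted by scintillation. Percent inhibition versus 1% ethanol controls; duplicates.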

| pIC50 | Structure (SMILES) |
| --- | --- |
| 5.11 | CC(C)(C(=O)c1cccnc1)c1cccnc1 [METYRAPONE] |
| 5.14 | CC(C)(c1cccnc1)C(Cl)c1cccnc1 (stereo not given) |
| 5.32 | CC(C)(C(=NO)c1cccnc1)c1cccnc1 |
| 5.15 | CC(C)(c1cccnc1)C(O)c1cccnc1 (stereo not given) [METYRAPOL] |
| 5.79 | CC(C)(c1cccnc1)C(Cl)c1ccccc1 (stereo not given) |
| 5.14 | COC(c1cccnc1)C(C)(C)c1cccnc1 (stereo not given) |
| 4.06 | CC(=O)NC(c1cccnc1)C(C)(C)c1cccnc1 (stereo not given) |
| 5.27 | CC(C)(c1cccnc1)C(I)c1cccnc1 (stereo not given) |
| 5.48 | CC(C)(C(=O)c1ccccc1)c1cccnc1 |
| 5.11 | CC(C(=O)c1ccccc1)c1cccnc1 (stereo not given) |
| < 3.00 | CC(C)(c1cccnc1)C(N)c1cccnc1 (stereo not given) |
| 3.80 | O=C(Cc1cccnc1)c1ccccc1 |
| 6.18 | CC(C)(Cc1ccccc1)c1cccnc1 |
| 5.58 | CC(C)(Cc1cccnc1)c1cccnc1 |
| 5.82 | CC(C)(c1cccnc1)C(O)c1ccccc1 (stereo not given) |
